Test results as given in PubChem BioAssay AID624106 (Broad Institute, 2012).
Calls of active or inactive are those of the source.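 How the source made its calls: active means fitted curve reaches a 35% absorbance drop at both wavelengths in duplicate, with AC35 under 50 µM; inactive means the rest, including signal rising instead of falling.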

Tested on: not listed separately
Test: P. aeruginosa growth delay with EDDHA chelator – PAK wild type, OD405, dry powder, set 2, dose response (AID 624106)
Settings: P. aeruginosa PAK + EDDHA, OD405 pyoverdine, 28 h; at 100 µM (top of the series)
Summary of the method: (§1)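 Assay system: wild-type Pseudomonas aeruginosa PAK bacteria; buffer or medium: succinate M9 medium, pH 7.0, with 2 µM EDDHA iron chelator; doses: compounds 15 nM–100 µM final; times: compound exposure 28 h at 30 °C, humidified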

**Q.** For CCCCC(c1ccc(Cl)cc1)c1nn[nH]n1 (centres undefined), which activity change, negative = inhibition is on record?
**A.** -8.03% (inactive)

**Q.** With Clc1ccc(C(c2cccc(Cl)n2)c2nn[nH]n2)cc1 (centres undefined) as the molecule, how does the activity change, negative = inhibition read?
**A.** 11.9% (inactive)

**Q.** Which activity change, negative = inhibition does the source give for N#CC1c2ccc(Cl)cc2CCc2cccnc21 (centres undefined) here?
**A.** -13.8% (inactive)

**Q.** For COCCC(C#N)c1ccc(Cl)cc1 (centres undefined), which activity change, negative = inhibition is on record?
**A.** -2.12% (inactive)

**Q.** For COCCNC(C#N)c1ccc(Cl)cc1 (centres undefined), which activity change, negative = inhibition is on record?
**A.** -12.1% (inactive)

**Q.** Which activity change, negative = inhibition does the source give for COCCOCCC(C#N)c1ccc(Cl)cc1 (centres undefined) here?
**A.** -2.61% (inactive)

**Q.** For CN(C)CCCC(C#N)c1ccc(Cl)cc1 (centres undefined), which activity change, negative = inhibition is on record?
**A.** -3.43% (inactive)

**Q.** For COCCOCCC(C#N)c1ccc(F)cc1 (centres undefined), which activity change, negative = inhibition is on record?
**A.** -8.85% (inactive)

**Q.** Which activity change, negative = inhibition does the source give for CCCCC(C#N)c1ccc(Cl)cc1 (centres undefined) here?
**A.** -7.02% (inactive)

**Q.** With CCCCC(C#N)c1ccc(F)cn1 (centres undefined) as the molecule, how does the activity change, negative = inhibition read?
**A.** -12.4% (inactive)

**Q.** Which activity change, negative = inhibition does the source give for CCCCC(C#N)c1ccccn1 (centres undefined) here?
**A.** -4.26% (inactive)

**Q.** For N#CC(c1ccc(C(F)(F)F)c(Cl)n1)c1ccccc1OC(F)(F)F (centres undefined), which activity change, negative = inhibition is on record?
**A.** -16% (inactive)

**Q.** Which activity change, negative = inhibition does the source give for CCCCC(C#N)c1ccc(Cl)cn1 (centres undefined) here?
**A.** -7.7% (inactive)

**Q.** Which activity change, negative = inhibition does the source give for CN(C)CCCC(C#N)c1ccc(F)cc1 (centres undefined) here?
**A.** -12.9% (inactive)

**Q.** With CCCCC(C#N)c1ccc(F)cc1 (centres undefined) as the molecule, how does the activity change, negative = inhibition read?
**A.** -5.09% (inactive)

Tested on: P. aeruginosa PAK + EDDHA, OD405 pyoverdine, 28 h
Test: as above
Settings: not given
Summary of the method: as §1

**Q.** With N#CC(c1cccc(C(F)(F)F)n1)c1ccc(Cl)cc1F (centres undefined) as the molecule, how does the AC35 read?
**A.** 18.8 µM

**Q.** For N#CC(c1ccc(Cl)cc1)c1cccc(Cl)n1 (centres undefined), which AC35 is on record?
**A.** 67 µM

**Q.** Which AC35 does the source give for COCCC(C#N)c1ccc(F)cc1 (centres undefined) here?
**A.** > 100 µM (inactive)

**Q.** Which AC35 does the source give for N#CC(c1ccc(Cl)cc1)c1ccccn1 (centres undefined) here?
**A.** > 100 µM (inactive)

**Q.** With N#Cc1cccc(C(C#N)c2ccc(F)cc2)n1 (centres undefined) as the molecule, how does the AC35 read?
**A.** > 100 µM (inactive)

**Q.** Which AC35 does the source give for N#CC(c1ccc(F)cc1)c1cccc(C(F)(F)F)n1 (centres undefined) here?
**A.** 45.4 µM

**Q.** With N#CC(c1ccc(Cl)cc1)c1cccc(C(F)(F)F)n1 (centres undefined) as the molecule, how does the AC35 read?
**A.** 19.3 µM

**Q.** Which AC35 does the source give for N#CC(c1ccc(Cl)cc1)N1CCCC1 (centres undefined) here?
**A.** > 100 µM (inactive)

**Q.** With N#CC(c1cccc(Cl)n1)c1ccc(Cl)cc1F (centres undefined) as the molecule, how does the AC35 read?
**A.** 25.9 µM
